Test results: ChEMBL document CHEMBL1649111, “Restoration of susceptibility of intracellular methicillin-resistant Staphylococcus aureus to beta-lactams: comparison of strains, cells, and antibiotics” (Antimicrob Agents Chemother, 2008)
Converted amounts (≈) assume the structure as drawn.

How the values were obtained:
Staphylococcus aureus [1] = assay: Antimicrobial activity against intracellular hospital acquired methicillin-resistant Staphylococcus aureus ATCC 33591 infected in activated human THP-1 cells assessed as decrease in bacterial count from original inoculum at high compound concentration after 24 hrs at pH 7.4; format: functional
Summary of the method: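 THP-1 cells activated by 24-h culture with phorbol myristate acetate 2 mg/liter, then infected like unactivated THP-1. Cloxacillin dose range in mg/liter for 24 h. CFU per mg cell protein relative to the original inoculum, n = 3. Emin and Emax extrapolated from a Hill fit (slope 1), with EC50 as total drug; static concentration by graphical interpolation.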

Staphylococcus aureus [2] = assay: Bacteriostatic activity against intracellular beta-lactamase negative methicillin-susceptible Staphylococcus aureus ATCC 25923 infected in human keratinocytes assessed as decrease in bacterial growth after 24 hrs at pH 7.4; format: functional
Summary of the method: (§1)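 Primary human skin keratinocytes or Calu-3 bronchial epithelial cells infected with MSSA ATCC 25923 at 5 × 10⁷ to 1 × 10⁸ bacteria/ml, 2 h internalization. Postphagocytosis inoculum 1.5 × 10⁶ to 3.0 × 10⁶ CFU/mg protein. Cloxacillin concentration range for 24 h; CFU/mg protein change vs. inoculum (n = 3). Hill fit gives Emin/Emax; static concentration by graphical interpolation.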

Staphylococcus aureus [3] = assay: Antimicrobial activity against intracellular beta-lactamase negative methicillin-susceptible Staphylococcus aureus ATCC 25923 infected in human Calu3 cells assessed as increase in bacterial count from original inoculum at low compound concentration after 24 hrs at pH 7.4; format: functional, Calu-3; summary of the method: as §1
Staphylococcus aureus [4] = assay: Antimicrobial activity against intracellular hospital acquired methicillin-resistant Staphylococcus aureus ATCC 33591 infected in human Calu3 cells assessed as increase in bacterial count from original inoculum at low compound concentration after 24 hrs at pH 7.4; format: functional, Calu-3
Summary of the method: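 Primary human skin keratinocytes or Calu-3 bronchial epithelial cells, given an inoculum of 5 × 10⁷ to 1 × 10⁸ bacteria/ml and 2 h for internalization. Post-phagocytosis load 1.5 × 10⁶ to 3.0 × 10⁶ CFU per mg cell protein. Cloxacillin dose range in mg/liter for 24 h, n = 3. Hill-derived Emin, Emax and EC50; static concentration interpolated.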

Staphylococcus aureus [5] = assay: Bacteriostatic activity against beta-lactamase negative methicillin-susceptible Staphylococcus aureus ATCC 25923 infected in human THP-1 cells assessed as decrease in bacterial growth after 24 hrs at pH 7.4; format: functional
Staphylococcus aureus [6] = assay: Antimicrobial activity against beta-lactamase negative methicillin-susceptible Staphylococcus aureus ATCC 25923 by broth microdilution method at pH 5.5; format: functional
Staphylococcus aureus [7] = assay: Antimicrobial activity against hospital acquired methicillin-resistant and vancomycin-intermediate Staphylococcus aureus NRS18 obtained from patient with wound, skin and soft tissue infection by broth microdilution method at pH 5.5; format: functional
Staphylococcus aureus [8] = assay: Antimicrobial activity against animal acquired methicillin-resistant Staphylococcus aureus N7112046 by broth microdilution method at pH 5.5; format: functional
Staphylococcus aureus [9] = assay: (§2) Antimicrobial activity against Panton-valentine leukocidin positive community acquired methicillin-resistant Staphylococcus aureus N4042228 infected in human THP-1 cells assessed as increase in bacterial count from original inoculum at low compound concentration after 24 hrs at pH 5.5; format: functional
Summary of the method: (§3)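 Bacteria phagocytosed by unactivated human THP-1 macrophages, then incubated 24 h with extracellular antibiotic at about 0.01× to 100× the pH 5.5 broth MIC. CFU per mg cell protein counted against the original inoculum, n = 3. A Hill-equation fit (slope factor 1) gave Emin and Emax, extrapolated to infinitely low and high concentration, and EC50. Static concentration was graphically interpolated.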

Staphylococcus aureus [10] = assay: as §2, with “NRS192 obtained from patient with pneumonia and septic arthritis” for “N4042228”; format: functional; summary of the method: as §3
Staphylococcus aureus [11] = assay: Antimicrobial activity against beta-lactamase negative methicillin-susceptible Staphylococcus aureus ATCC 25923 infected in human THP-1 cells assessed as decrease in bacterial count from original inoculum at high compound concentration after 24 hrs at pH 5.5; format: functional
Summary of the method: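 MSSA ATCC 25923 phagocytized by unactivated THP-1 macrophages; extracellular antibiotic from about 0.01× to 100× the broth MIC at pH 5.5, with gentamicin 0.5 mg/liter to block extracellular growth. CFU per mg cell protein counted at 24 h vs. original inoculum (n = 3). A Hill equation (slope factor 1) gives Emin/Emax, extrapolated to infinitely low/high concentration. Static concentration is read by graphical interpolation.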

Staphylococcus aureus [12] = assay: Antimicrobial activity against hospital acquired methicillin-resistant Staphylococcus aureus ATCC 33591 infected in human THP-1 cells assessed as decrease in bacterial count from original inoculum at high compound concentration after 24 hrs at pH 5.5; format: functional; summary of the method: as §3
Staphylococcus aureus [13] = assay: Antimicrobial activity against beta-lactamase negative methicillin-susceptible Staphylococcus aureus ATCC 25923 infected in human THP-1 cells assessed as decrease in bacterial growth after 24 hrs at pH 5.5; format: functional, organism-based; details: ATCC 25923, THP-1, 24 h; summary of the method: as §3
Staphylococcus aureus [14] = assay: Antimicrobial activity against hospital acquired methicillin-resistant and vancomycin-intermediate Staphylococcus aureus NRS126 obtained from bloodstream infection of patient infected in human THP-1 cells assessed as decrease in bacterial growth after 24 hrs at pH 5.5; format: functional, organism-based; details: NRS126, THP-1, 24 h; summary of the method: as §3
Staphylococcus aureus [15] = assay: Antimicrobial activity against hospital acquired methicillin-resistant and vancomycin-intermediate Staphylococcus aureus VRS2 obtained from wound, skin and soft tissue infection of patient infected in human THP-1 cells assessed as decrease in bacterial growth after 24 hrs at pH 5.5; format: functional, cell-based; details: VRS2, THP-1, 24 h
Summary of the method: (§4)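 Human THP-1 macrophages infected with each S. aureus strain. Cloxacillin added extracellularly at about 0.01× to 100× the broth MIC measured at pH 5.5, with gentamicin 0.5 mg/liter to stop extracellular growth. Incubated 24 h. CFU counted per mg cell protein as change from the post-phagocytosis inoculum, n = 3. Emin, Emax and EC50 from a Hill fit; static concentration by graphical interpolation.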

Staphylococcus aureus [16] = assay: Bacteriostatic activity against hospital acquired methicillin-resistant Staphylococcus aureus N4120032 infected in human THP-1 cells assessed as decrease in bacterial growth after 24 hrs at pH 5.5; format: functional; summary of the method: as §4
Staphylococcus aureus [17] = assay: Bacteriostatic activity against hospital acquired methicillin-resistant Staphylococcus aureus HMC546 infected in human THP-1 cells assessed as decrease in bacterial growth after 24 hrs at pH 5.5; format: functional; summary of the method: as §4
Staphylococcus aureus [18] = assay: Bacteriostatic activity against Panton-valentine leukocidin positive community acquired methicillin-resistant Staphylococcus aureus NRS192 infected in human THP-1 cells assessed as decrease in bacterial growth after 24 hrs at pH 5.5; format: functional; summary of the method: as §4
Staphylococcus aureus [19] = assay: Bacteriostatic activity against hospital acquired methicillin-resistant and vancomycin-intermediate Staphylococcus aureus NRS18 infected in human THP-1 cells assessed as decrease in bacterial growth after 24 hrs at pH 5.5; format: functional; summary of the method: as §4
Staphylococcus aureus [20] = assay: Bacteriostatic activity against hospital acquired methicillin-resistant and vancomycin-intermediate Staphylococcus aureus NRS126 infected in human THP-1 cells assessed as decrease in bacterial growth after 24 hrs at pH 5.5; format: functional; summary of the method: as §4
Staphylococcus aureus [21] = assay: Antimicrobial activity against intracellular beta-lactamase negative methicillin-susceptible Staphylococcus aureus ATCC 25923 infected in activated human THP-1 cells assessed as increase in bacterial count from original inoculum at low compound concentration after 24 hrs at pH 7.4; format: functional
Staphylococcus aureus [22] = assay: Antimicrobial activity against intracellular beta-lactamase negative methicillin-susceptible Staphylococcus aureus ATCC 25923 infected in activated human THP-1 cells assessed as decrease in bacterial count from original inoculum at high compound concentration after 24 hrs at pH 7.4; format: functional

Cc1onc(-c2ccccc2Cl)c1C(=O)N[C@@H]1C(=O)N2[C@@H]1SC(C)(C)[C@@H]2C(=O)O [CLOXACILLIN]
log10cfu (Staphylococcus aureus [1]): 0.7 | Activity (Staphylococcus aureus [2]): 1.1 mg/L | log10cfu (Staphylococcus aureus [3]): 3.19 | log10cfu (Staphylococcus aureus [4]): 2.39 | Activity (Staphylococcus aureus [5]): 0.6 mg/L | MIC (Staphylococcus aureus [6]): 0.06 µg/mL (≈ 0.138 µM) | MIC (Staphylococcus aureus [7]): 0.06 µg/mL (≈ 0.138 µM) | MIC (Staphylococcus aureus [8]): 0.125 µg/mL (≈ 0.287 µM) | log10cfu (Staphylococcus aureus [9]): 2.68 | log10cfu (Staphylococcus aureus [10]): 1.84 | log10cfu (Staphylococcus aureus [11]): 0.77 | log10cfu (Staphylococcus aureus [12]): 0.55 | EC50 (Staphylococcus aureus [13]): 4.44 ×MIC | EC50 (Staphylococcus aureus [14]): 5.33 ×MIC | EC50 (Staphylococcus aureus [15]): 3.63 ×MIC | Activity (Staphylococcus aureus [16]): 33.1 ×MIC | Activity (Staphylococcus aureus [17]): 11.7 ×MIC | Activity (Staphylococcus aureus [18]): 16.6 ×MIC | Activity (Staphylococcus aureus [19]): 14.1 ×MIC | Activity (Staphylococcus aureus [20]): 20.9 ×MIC | log10cfu (Staphylococcus aureus [21]): 3.05 | log10cfu (Staphylococcus aureus [22]): 0.9
